Source: ChEMBL document CHEMBL4339200, “Structure-based Discovery of Phenyl (3-Phenylpyrrolidin-3-yl)sulfones as Selective, Orally Active RORγt Inverse Agonists” (ACS Med Chem Lett, 2019)
Activity calls are given as the source filed them. The calls are words filed in the database; no cut-off is given here.

Columns and labels:
[1] = Permeability in human Caco2 cells; assay type: ADME, cell-based; conditions: Caco-2, read-out: permeability
Method in brief: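 Caco-2 monolayer permeability, reported as permeation coefficient in nm/s; an efflux ratio was also determined.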

[2] = Protein binding in mouse plasma assessed as unbound fraction; assay type: ADME, cell-free
[3] = target: T1, Nuclear receptor ROR-alpha (Homo sapiens) (UniProt P35398); assay: Inverse agonist activity at GAL4-fused RORalpha LBD (272 to 556 residues) (unknown origin) expressed in human Jurkat cells measured after 18 hrs by native IL17 promoter driven steady-glo luciferase assay; assay type: cell-based
T1 sequence (whole entry): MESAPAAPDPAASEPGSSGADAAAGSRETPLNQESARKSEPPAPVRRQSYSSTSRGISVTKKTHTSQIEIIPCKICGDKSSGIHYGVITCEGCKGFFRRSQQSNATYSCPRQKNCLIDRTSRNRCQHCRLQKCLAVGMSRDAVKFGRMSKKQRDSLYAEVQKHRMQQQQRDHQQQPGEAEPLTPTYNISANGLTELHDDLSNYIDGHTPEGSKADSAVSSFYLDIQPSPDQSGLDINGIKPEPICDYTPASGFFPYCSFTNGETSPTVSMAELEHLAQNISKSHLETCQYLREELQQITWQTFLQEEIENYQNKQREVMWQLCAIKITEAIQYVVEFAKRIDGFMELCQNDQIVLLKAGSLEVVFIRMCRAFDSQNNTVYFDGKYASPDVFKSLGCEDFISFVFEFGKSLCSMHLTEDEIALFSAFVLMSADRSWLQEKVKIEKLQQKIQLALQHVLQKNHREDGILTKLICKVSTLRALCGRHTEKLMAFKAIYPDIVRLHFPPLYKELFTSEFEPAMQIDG

[4] = Half life in mouse liver microsomes; assay type: ADME, Microsome
[5] = test system: Mus musculus; assay: Inhibition of IL2/IL23-induced IL17F production in C57BL/6 mouse at 5 mg/kg, po bid treated 30 mins prior to 24 hrs IL2 challenge followed by IL2/IL23 addition at 0,7 and 23 hrs measured after 7 hrs post last IL2/IL23 challenge relative to control; assay type: functional; conditions: C57BL/6, po
Method in brief: (§1)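 Naive mice were challenged three times with IL-2 plus IL-23 (first at 0 and 7 h) and dosed orally bid at 5, 15 or 50 mg/kg. Serum cytokines were measured 7 h after the final IL-2/IL-23 administration. An anti-IL-23 antibody served as positive control.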

[6] = test system: Mus musculus; assay: Inhibition of IL2/IL23-induced IL17F production in C57BL/6 mouse at 15 mg/kg, po bid treated 30 mins prior to 24 hrs IL2 challenge followed by IL2/IL23 addition at 0,7 and 23 hrs measured after 7 hrs post last IL2/IL23 challenge relative to control; assay type: functional; conditions: C57BL/6, po; method in brief: as §1
[7] = test system: Mus musculus; assay: Inhibition of IL2/IL23-induced IL17F production in po bid dosed C57BL/6 mouse treated 30 mins prior to 24 hrs IL2 challenge followed by IL2/IL23 addition at 0,7 and 23 hrs measured after 7 hrs post last IL2/IL23 challenge; assay type: functional, organism-based; method in brief: as §1

O=C(O)[C@H]1CC[C@H](C(=O)N2CC[C@](c3ccc(C(F)(C(F)(F)F)C(F)(F)F)cc3)(S(=O)(=O)c3ccc(F)cc3)C2)CC1
Papp [1]: 12 ×10⁻⁶ cm/s
fraction unbound [2]: 0.105
Activity [3]: inactive
half-life [4]: > 2 h
inhibition in vivo at 5 mg/kg [5]: 47%
inhibition in vivo at 15 mg/kg [6]: 77%
inhibition [7]: Dose-dependent effect
